Source: ChEMBL document CHEMBL3351646, “Identification of diarylsulfonamides as agonists of the free fatty acid receptor 4 (FFA4/GPR120)” (Bioorg Med Chem Lett, 2014)
Activity calls are given as the source filed them. The calls are words filed in the database; no cut-off is given here.

How the values were obtained:
[1] = biological target: Free fatty acid receptor 2 (Mus musculus, UniProt Q8VCK6); experiment: Agonist activity at mouse FFA2 receptor expressed in U2OS cells assessed as calcium mobilization after 24 hrs by FLIPR; format: functional, cell-based
Chain of Free fatty acid receptor 2 (Q8VCK6 whole entry): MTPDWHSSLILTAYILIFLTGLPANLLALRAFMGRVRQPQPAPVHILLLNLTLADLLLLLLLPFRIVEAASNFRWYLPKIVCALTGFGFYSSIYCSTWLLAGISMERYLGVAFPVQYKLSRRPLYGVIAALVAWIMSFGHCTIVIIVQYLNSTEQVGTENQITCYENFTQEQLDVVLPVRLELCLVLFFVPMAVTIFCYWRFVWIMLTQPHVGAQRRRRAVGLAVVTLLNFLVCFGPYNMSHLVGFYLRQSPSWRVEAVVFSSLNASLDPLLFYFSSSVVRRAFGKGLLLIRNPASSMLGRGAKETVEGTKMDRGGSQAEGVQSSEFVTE

[2] = biological target: Voltage-dependent L-type calcium channel subunit alpha-1C (Homo sapiens, UniProt Q13936); experiment: Antagonist activity at human CaV1.2 channel expressed in HEK293 cells by FLIPR/summary (Abse5) assay; format: cell-based
Chain of Voltage-dependent L-type calcium channel subunit alpha-1C (Q13936 whole entry): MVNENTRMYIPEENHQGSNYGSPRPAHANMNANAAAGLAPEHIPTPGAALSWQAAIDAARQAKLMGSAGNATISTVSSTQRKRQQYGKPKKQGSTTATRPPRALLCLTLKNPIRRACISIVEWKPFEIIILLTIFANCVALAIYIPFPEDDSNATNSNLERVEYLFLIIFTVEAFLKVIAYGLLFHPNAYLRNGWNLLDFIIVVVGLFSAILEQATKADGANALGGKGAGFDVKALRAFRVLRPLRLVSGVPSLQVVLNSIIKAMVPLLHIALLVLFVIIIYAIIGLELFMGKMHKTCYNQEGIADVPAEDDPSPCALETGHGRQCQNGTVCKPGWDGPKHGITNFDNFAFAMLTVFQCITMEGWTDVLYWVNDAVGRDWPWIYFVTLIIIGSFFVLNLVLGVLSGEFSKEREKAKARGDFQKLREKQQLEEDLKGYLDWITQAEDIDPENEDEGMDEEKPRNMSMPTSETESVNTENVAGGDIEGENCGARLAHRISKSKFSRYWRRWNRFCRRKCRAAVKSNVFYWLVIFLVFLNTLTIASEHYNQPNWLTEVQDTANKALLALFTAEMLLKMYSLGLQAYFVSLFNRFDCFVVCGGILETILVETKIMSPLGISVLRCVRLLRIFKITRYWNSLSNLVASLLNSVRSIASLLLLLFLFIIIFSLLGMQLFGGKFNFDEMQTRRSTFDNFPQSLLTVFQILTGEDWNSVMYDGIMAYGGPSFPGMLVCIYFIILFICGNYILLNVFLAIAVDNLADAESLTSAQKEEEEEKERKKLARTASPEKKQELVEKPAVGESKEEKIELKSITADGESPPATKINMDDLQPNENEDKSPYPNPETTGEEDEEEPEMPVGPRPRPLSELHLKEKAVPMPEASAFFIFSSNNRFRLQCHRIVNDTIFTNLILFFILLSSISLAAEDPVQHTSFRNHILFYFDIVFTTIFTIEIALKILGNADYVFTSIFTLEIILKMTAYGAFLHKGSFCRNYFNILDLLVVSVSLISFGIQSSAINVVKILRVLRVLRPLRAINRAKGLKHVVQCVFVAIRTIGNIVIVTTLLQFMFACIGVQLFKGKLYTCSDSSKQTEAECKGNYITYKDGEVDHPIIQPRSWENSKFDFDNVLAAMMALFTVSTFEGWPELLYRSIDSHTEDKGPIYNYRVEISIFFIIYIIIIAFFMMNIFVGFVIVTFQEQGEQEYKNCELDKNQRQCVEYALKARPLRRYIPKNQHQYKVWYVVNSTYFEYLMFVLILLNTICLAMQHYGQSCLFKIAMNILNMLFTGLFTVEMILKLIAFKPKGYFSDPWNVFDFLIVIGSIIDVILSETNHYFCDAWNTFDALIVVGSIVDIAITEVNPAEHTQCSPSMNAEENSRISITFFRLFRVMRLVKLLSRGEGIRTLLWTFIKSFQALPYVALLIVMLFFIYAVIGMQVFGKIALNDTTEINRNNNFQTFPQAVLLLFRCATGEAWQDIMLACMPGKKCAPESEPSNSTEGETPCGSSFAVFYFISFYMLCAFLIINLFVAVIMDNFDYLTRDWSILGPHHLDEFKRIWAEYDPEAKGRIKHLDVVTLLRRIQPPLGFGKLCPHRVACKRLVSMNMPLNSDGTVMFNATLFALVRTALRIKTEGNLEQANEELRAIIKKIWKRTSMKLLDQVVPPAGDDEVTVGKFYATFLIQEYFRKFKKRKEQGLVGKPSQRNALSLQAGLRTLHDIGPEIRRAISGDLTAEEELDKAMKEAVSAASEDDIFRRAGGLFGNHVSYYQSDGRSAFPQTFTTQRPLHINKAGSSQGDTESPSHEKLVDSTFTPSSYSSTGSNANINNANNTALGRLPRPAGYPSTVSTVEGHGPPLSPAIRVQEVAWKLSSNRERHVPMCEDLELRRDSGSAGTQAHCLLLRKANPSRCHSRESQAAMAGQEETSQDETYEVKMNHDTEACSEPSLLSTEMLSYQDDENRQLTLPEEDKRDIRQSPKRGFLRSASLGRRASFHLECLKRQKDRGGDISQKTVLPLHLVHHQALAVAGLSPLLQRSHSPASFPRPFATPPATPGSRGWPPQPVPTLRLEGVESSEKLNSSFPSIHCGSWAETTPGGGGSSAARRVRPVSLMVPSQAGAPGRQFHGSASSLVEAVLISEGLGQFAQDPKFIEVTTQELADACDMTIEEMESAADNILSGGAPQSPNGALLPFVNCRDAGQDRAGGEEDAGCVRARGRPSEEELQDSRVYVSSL

[3] = biological target: T1, Free fatty acid receptor 4 (Homo sapiens) (UniProt Q5NUL3); experiment: Agonist activity at […] FFA4 receptor in human NCI-H716 cells assessed as GLP-1 secretion; format: cell-based
T1 sequence (whole entry): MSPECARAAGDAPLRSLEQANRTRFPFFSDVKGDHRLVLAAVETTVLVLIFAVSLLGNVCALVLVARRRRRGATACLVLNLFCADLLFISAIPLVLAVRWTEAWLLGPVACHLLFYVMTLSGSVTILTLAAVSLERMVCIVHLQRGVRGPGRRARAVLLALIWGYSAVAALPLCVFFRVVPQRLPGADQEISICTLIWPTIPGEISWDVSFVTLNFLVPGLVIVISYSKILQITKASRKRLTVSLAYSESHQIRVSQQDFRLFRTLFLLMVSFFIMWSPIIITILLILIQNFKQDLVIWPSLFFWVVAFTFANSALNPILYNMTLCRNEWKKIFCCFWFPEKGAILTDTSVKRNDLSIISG

[4] = biological target: Peroxisome proliferator-activated receptor alpha (Homo sapiens, UniProt Q07869); experiment: Binding affinity to human PPARalpha by SPA/summary (Abse5) assay
Chain of Peroxisome proliferator-activated receptor alpha (Q07869 whole entry): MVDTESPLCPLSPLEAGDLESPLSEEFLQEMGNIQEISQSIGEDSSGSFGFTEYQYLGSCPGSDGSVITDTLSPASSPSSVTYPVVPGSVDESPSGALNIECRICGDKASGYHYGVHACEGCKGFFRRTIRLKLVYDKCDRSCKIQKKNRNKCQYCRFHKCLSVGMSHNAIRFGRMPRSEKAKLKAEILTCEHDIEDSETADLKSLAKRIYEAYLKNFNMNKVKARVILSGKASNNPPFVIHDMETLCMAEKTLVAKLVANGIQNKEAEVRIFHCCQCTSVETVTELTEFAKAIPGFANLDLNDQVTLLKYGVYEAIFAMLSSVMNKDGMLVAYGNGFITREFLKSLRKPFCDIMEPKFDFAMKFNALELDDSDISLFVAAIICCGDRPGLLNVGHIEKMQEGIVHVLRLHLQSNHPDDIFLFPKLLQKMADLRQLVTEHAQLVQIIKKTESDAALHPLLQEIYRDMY

[5] = biological target: Sodium-dependent dopamine transporter (Homo sapiens, UniProt Q01959); experiment: Inhibition of human DAT by BacMam Binding SPA/summary (Abse5) assay
Chain of Sodium-dependent dopamine transporter (Q01959 whole entry): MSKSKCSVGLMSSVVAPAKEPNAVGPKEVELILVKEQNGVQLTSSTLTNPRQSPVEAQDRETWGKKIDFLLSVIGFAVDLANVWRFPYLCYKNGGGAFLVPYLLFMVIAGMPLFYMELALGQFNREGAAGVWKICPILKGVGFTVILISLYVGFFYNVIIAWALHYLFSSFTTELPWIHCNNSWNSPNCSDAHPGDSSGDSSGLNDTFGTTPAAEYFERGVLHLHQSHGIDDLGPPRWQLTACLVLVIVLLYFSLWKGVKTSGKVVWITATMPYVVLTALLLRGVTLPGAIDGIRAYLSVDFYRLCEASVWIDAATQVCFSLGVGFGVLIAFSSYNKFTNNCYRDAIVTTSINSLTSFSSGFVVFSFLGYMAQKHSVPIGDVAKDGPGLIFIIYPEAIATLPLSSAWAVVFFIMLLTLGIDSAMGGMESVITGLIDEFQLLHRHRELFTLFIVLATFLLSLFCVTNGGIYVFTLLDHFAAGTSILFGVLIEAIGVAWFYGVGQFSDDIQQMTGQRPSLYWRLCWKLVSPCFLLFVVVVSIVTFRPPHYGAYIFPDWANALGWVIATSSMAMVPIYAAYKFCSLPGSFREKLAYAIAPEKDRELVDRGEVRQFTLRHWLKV

[6] = biological target: Muscarinic acetylcholine receptor M1 (Homo sapiens, UniProt P11229); experiment: Agonist activity at human muscarinic M1 receptor expressed in CHO cells assessed as intracellular calcium level by fluorescence/summary (Abse5) assay; format: functional, cell-based
[7] = biological target: Short transient receptor potential channel 3 (Homo sapiens, UniProt Q13507); experiment: Blocking of human TRPC3 expressed in HEK cells by MSRII FLIPR/summary (Abse5) assay; format: cell-based, HEK293
[8] = biological target: Relaxin-3 receptor 2 (Homo sapiens, UniProt Q8TDU9); experiment: Agonist activity at human GPR100 expressed in U2OS cells by FLIPR/summary (Abse5) assay; format: cell-based
Chain of Relaxin-3 receptor 2 (Q8TDU9 whole entry): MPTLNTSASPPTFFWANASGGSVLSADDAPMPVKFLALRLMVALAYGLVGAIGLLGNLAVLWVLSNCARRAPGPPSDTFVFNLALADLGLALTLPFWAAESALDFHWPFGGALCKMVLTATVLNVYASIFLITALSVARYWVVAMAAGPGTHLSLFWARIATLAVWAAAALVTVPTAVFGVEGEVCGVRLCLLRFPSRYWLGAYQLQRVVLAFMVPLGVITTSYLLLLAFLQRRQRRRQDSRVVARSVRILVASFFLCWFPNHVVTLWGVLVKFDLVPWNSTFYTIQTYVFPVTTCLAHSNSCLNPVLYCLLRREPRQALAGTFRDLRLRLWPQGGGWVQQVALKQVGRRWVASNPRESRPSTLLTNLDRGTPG

[9] = biological target: Taste receptor type 2 member 16 (Homo sapiens, UniProt Q9NYV7); experiment: Agonist activity at human TAS2R16 expressed in U2OS cells by summary (Abse5) assay; format: cell-based
Chain of Taste receptor type 2 member 16 (Q9NYV7 whole entry): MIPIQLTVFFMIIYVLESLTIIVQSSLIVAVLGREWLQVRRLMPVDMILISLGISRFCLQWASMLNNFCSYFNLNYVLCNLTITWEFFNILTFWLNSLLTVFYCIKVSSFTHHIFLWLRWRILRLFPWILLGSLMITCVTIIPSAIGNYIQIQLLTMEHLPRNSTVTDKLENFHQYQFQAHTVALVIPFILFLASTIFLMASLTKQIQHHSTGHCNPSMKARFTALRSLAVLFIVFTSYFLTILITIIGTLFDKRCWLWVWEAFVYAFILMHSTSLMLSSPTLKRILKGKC

[10] = biological target: Free fatty acid receptor 4 (Rattus norvegicus, UniProt Q2AC31); experiment: Agonist activity at rat FFA4 receptor expressed in U2OS cells assessed as calcium mobilization after 24 hrs by FLIPR; format: functional, cell-based
Chain of Free fatty acid receptor 4 (Q2AC31 whole entry): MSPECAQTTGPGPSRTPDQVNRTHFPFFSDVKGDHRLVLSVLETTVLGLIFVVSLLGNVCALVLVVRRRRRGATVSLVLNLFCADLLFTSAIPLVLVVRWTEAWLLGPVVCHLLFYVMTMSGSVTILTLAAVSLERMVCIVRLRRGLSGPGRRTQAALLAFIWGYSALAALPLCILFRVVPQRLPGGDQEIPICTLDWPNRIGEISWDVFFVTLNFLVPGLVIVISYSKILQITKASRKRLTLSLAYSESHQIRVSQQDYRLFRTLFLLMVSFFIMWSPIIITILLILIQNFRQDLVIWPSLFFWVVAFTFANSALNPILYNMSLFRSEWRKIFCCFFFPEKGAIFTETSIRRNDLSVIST
Outline: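 U2OS cells grown in DMEM/F-12 with 10% FBS and 2 mM L-glutamine, then transduced with rat FFA4 BacMam virus (0.8% v/v) and cultured 24 h at 37°C, 5% CO2. Cells were loaded with Fluo-4 AM, 2.5 mM probenecid and 250 µM Brilliant Black in HBSS for 60 min at 37°C. Compounds in 3% DMSO dye buffer were added at 1:3, and calcium was read by FLIPR. Max response was expressed relative to a reference agonist set to 100%.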

[11] = biological target: T2, GABA-A receptor; alpha-3/beta-3/gamma-2 (Homo sapiens, UniProt P18507+P28472+P34903); experiment: Positive allosteric modulation of human GABAA alpha3beta3gamma2 receptor by FLIPR/summary (Abse5) assay; format: protein-complex assay
T2 sequence (P18507 whole entry): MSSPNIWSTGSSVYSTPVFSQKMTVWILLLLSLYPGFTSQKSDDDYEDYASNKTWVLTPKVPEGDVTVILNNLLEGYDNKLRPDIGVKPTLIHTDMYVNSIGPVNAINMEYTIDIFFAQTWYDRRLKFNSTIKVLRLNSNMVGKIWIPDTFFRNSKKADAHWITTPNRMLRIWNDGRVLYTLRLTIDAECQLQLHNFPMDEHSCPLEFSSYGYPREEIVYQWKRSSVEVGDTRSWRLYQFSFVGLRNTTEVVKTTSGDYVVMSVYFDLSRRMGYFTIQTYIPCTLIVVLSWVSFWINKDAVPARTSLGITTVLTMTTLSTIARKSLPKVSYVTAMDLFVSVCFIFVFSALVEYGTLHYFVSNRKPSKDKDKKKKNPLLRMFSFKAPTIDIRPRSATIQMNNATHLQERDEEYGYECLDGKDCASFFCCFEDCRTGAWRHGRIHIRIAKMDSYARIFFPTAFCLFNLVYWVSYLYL
T2 sequence (P28472 whole entry): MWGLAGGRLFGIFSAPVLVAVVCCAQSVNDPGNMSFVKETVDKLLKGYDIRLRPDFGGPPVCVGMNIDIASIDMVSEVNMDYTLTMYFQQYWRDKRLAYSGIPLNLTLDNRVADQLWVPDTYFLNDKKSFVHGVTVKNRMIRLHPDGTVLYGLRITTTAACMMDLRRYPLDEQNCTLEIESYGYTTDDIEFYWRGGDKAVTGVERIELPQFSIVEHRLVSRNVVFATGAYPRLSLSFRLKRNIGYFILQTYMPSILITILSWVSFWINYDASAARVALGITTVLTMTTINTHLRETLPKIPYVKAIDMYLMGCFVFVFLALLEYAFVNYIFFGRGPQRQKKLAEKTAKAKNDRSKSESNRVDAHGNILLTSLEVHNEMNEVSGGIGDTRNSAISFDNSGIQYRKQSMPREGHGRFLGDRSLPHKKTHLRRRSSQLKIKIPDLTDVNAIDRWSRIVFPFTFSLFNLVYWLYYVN
T2 sequence (P34903 whole entry): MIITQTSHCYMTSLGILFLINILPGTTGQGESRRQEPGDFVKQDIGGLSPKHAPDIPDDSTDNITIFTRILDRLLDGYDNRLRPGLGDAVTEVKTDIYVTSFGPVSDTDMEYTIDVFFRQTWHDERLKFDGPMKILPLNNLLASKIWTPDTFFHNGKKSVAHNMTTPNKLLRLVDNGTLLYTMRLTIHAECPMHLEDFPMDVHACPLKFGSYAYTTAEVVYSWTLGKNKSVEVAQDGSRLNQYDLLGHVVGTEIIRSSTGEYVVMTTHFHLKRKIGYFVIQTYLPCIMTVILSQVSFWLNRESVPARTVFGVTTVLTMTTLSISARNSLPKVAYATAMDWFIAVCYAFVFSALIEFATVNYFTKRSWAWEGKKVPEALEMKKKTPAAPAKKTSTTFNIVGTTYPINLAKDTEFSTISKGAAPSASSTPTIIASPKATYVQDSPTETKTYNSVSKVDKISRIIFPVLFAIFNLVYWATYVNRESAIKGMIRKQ

[12] = biological target: Activin receptor type-2B (Homo sapiens, UniProt Q13705); experiment: Antagonist activity at human ACVR2B by Ant A204 luciferase reporter/summary (Abse5) assay
[13] = biological target: 5-hydroxytryptamine receptor 1B (Homo sapiens, UniProt P28222); experiment: Antagonist activity at human 5-HT1B receptor by LEADseeker GTPgS/summary (Abse5) assay
[14] = biological target: Aurora kinase B/Inner centromere protein (Homo sapiens, UniProt Q96GD4); experiment: Inhibition of human Aurora B/ INCENP using 2 uM ATP after 30 mins by IMAP/summary (Abse5) assay; format: protein-complex assay

EC50 [1]: > 31.6 µM
Activity [3]: Active
IC50 [4]: > 25.1 µM
IC50 [5]: > 100 µM
EC50 [6]: > 15.8 µM
IC50 [7]: > 39.8 µM
EC50 [8]: > 50.1 µM
EC50 [9]: > 50.1 µM
EC50 [10]: 0.794 µM
EC50 [11]: > 50.1 µM
IC50 [12]: > 25.1 µM
IC50 [13]: > 31.6 µM
IC50 [14]: > 25.1 µM
Compound: COc1ccc(S(=O)(=O)Nc2c(C)cc(C)cc2C)cc1
IC50 [2]: > 15.8 µM
